# Measurements gathered from unrelated publications.
# Protocols differ between the studies behind these lines.
# Target: G protein-coupled receptor kinase 3 (GRK3, Homo sapiens, UniProt P35626)
# One construct used (P35626 1-688): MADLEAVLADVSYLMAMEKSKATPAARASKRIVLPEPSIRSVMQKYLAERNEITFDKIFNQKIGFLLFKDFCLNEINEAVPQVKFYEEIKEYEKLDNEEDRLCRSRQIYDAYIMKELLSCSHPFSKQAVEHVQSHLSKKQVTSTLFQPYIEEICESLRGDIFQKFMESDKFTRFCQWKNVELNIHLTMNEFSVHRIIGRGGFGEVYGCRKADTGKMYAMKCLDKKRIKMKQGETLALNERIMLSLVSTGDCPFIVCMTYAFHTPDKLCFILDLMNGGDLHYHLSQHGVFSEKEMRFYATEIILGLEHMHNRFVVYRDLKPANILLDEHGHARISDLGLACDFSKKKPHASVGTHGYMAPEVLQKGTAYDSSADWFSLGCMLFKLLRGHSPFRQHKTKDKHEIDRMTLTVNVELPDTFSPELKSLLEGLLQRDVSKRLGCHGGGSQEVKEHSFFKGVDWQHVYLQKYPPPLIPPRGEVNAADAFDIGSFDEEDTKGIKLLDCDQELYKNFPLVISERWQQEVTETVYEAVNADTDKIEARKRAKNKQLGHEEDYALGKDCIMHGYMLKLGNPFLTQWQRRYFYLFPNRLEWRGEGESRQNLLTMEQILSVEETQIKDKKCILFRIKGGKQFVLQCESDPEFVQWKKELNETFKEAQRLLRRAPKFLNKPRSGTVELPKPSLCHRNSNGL
SMILES,assay,setting,remaining binding
c1cncc(-c2cccc(Nc3nccc(NC4CCCCC4)n3)c2)c1,"binding, competition with immobilised ligand",10 µM,99%
COc1ccnn2ncc(-c3ccnc(N(C)C)n3)c12,binding,1 µM,57%
C=CC(=O)N1CCC(C(=O)NCC(=O)N2CCN(c3nc(-c4cnc(N)nc4C(F)F)nc(N4CCOCC4)n3)CC2)CC1,"binding, competition with immobilised ligand",1 µM,100%
O=C(Nc1c[nH]nc1C(=O)NC1CCNCC1)c1cc(F)cc(F)c1,"binding, competition with immobilised ligand",1 µM,82%
FC(F)(F)Oc1cccc(-c2cnc3ccc(-c4ccncc4)nn23)c1,"cell-free assay, competition with immobilised ligand",5 µM,99%
O=C(NCCCN1CCOCC1)c1ccc(Nc2ncc(Cl)c(-c3ccc(Cl)s3)n2)cc1,"binding, competition with immobilised ligand",1 µM,51%
COc1cnc(Nc2cccc(S(N)(=O)=O)c2)nc1N1CCN(c2ccccc2)C(=O)C1,"binding, competition with immobilised ligand",1 µM,70%
C[C@@H](c1cccc(C#N)c1)n1cc(Cl)cc(C(N)=O)c1=N,"cell-free assay, competition with immobilised ligand",1 µM,81%
CNC(=O)[C@@H]1CC[C@@H](n2c(-c3ccc4cnccc4c3)nc3ccc(C(=O)NCc4cccc(C(N)=O)c4)cc32)C1,"binding, competition with immobilised ligand",1 µM,68%
Cc1cnn2ncc(-c3ccnc(N(C)C)n3)c2c1,binding,1 µM,67%
C[C@H](c1ccnc(Nc2nc3ccc(-c4cc(N(C)C)ncn4)cc3[nH]2)c1)N1CCN(C(=O)CC(F)(F)F)CC1,"cell-free assay, competition with immobilised ligand",0.1 µM,100%
O=C(c1ccc(Nc2nccc(-c3cc4ccccc4s3)n2)cc1)N1CCC(N2CCCC2)CC1,"binding, competition with immobilised ligand",1 µM,64%
O=C1CCc2cc(Nc3cc(OC4CCOCC4)c([N+](=O)[O-])cc3Cl)ccc2N1,"cell-free assay, competition with immobilised ligand",1 µM,100%
C[C@@H]1CCN(c2nccc(-c3cnn4ncccc34)n2)C1,binding,1 µM,56%
NS(=O)(=O)c1cc(NC(=O)C2(c3ccccc3Cl)CC2)ccc1Oc1cccc(Cl)c1,"cell-free assay, competition with immobilised ligand",1 µM,100%
N[C@H]1CCN(c2nccc(-c3cnn4ncccc34)n2)C1,binding,1 µM,66%
COc1ccc2c(c1)O[C@H](c1ccc(OC)c(OC)c1)C[C@@H]2NC(=O)C1(c2ccc3c(c2)OC(F)(F)O3)CC1,"cell-free assay, competition with immobilised ligand",1 µM,100%
CN(CCCC(F)(F)F)c1nccc(-c2cnn3ncccc23)n1,binding,1 µM,100%
O=C(O)[C@@H]1[C@@H](Cn2nnc3ccccc3c2=O)CC[C@H]1C(=O)c1ccc(OCCC2CCOCC2)cc1,"cell-free assay, competition with immobilised ligand",1 µM,100%
c1cnn2ncc(-c3ccnc(N4CCC45COC5)n3)c2c1,binding,1 µM,29%
Cc1cnc(Nc2ccc(C(=O)N3CCC(N4CCCC4)CC3)cc2)nc1-c1cc2ccccc2s1,"binding, competition with immobilised ligand",1 µM,73%
